Screens deposited in PubChem by several laboratories.
bCat KO growth: beta-catenin-lacking colon tumor cell growth suppression; HCT116 beta-catenin knockout viability, CellTiter-Glo, 60 h; active compounds read low; viability, % at 10 µM; actives 1.5% (n = 140,000); AID 818;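 active = viability at or under a set limit, the compound median less 4 SD, cut at about 6% in these data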;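 also: 0% = Hyamine 1622 control at 20 µM and 100% = untreated cell control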
PMI activator: phosphomannose isomerase (human) activation | P34949 | purified human PMI, coupled resazurin fluorescence, 20 min; active compounds read high; 1 = vehicle control, 0 substrate-free wells | activation factor at 20 µM | actives 0.005% (n = 190,000);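 active = activation factor of 2 or more at 20 µM, relative to plate controls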
Target sequence (P34949 whole entry, looked up): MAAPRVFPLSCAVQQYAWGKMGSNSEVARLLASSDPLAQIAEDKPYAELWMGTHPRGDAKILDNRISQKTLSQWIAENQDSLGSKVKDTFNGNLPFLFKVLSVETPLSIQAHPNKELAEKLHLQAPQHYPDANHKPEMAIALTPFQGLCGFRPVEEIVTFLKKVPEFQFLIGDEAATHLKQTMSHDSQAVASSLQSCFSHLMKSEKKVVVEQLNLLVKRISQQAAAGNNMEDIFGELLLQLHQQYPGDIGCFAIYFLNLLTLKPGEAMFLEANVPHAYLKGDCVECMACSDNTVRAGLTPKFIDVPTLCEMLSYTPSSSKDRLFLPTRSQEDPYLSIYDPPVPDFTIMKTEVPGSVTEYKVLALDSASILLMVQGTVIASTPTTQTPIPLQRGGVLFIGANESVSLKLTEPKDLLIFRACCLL
PMI act satM6P: activators of human phosphomannose isomerase at near-saturating mannose 6-phosphate | P34949 | coupled PMI enzyme assay, resazurin fluorescence, 20 min; active compounds read high; 1 = untreated enzyme, 0 = substrate-free blank | activation factor at 20 µM | actives 0.34% (n = 190,000) | AID 1216;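 active = activation factor of 2 or more at 20 µM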
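Material: human phosphomannose isomerase with PGI, G6PDH, diaphorase coupling enzymes; amount: PMI at 15 ng/mL final; also added: Mannose-6-phosphate 1.0 mM (near-saturating) plus 0.22 mM NADP+; incubation: enzyme reaction with compound 20 min at room temperature; signal: resorufin fluorescence (Ex 544/Em 590 nm) from resazurin via diaphorase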
L major viab: Leishmania major promastigote growth inhibition; Leishmania major promastigotes, resazurin fluorescence viability; inhibition, % at 10 µM; actives 9% (n = 200,000); in the data active = inhibition above about 50%;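 also: promastigotes grown with compound for 44 hours at 28 °C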
HCT116 PTEN-null: suppresses growth of cells with PTEN deletion; HCT116 PTEN-null viability, CellTiter-Glo, 60 h; active compounds read low; viability, % at 10 µM; actives 1.2% (n = 140,000); AID 827;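 active = viability at or below a set limit, 4 SD under the median of all tested compounds, cut at about 3.7% in these data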;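 also: PTEN knockout HCT116 line with beta catenin targeted HCT116 as companion control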
The depositor's hits bear a star; x = no result given. Rows were chosen to be rich in hits. Some 9.6% of all compounds tested hit in one or more screens of this group.

SMILES	bCat KO growth	PMI activator	PMI act satM6P	L major viab	HCT116 PTEN-null
CCc1ccccc1NC(=S)NC1CC2CCC(C1)N2Cc1ccc(F)cc1 (stereo not drawn)	x	0.9	1	95*	x
CC1=CC2=NC(=O)CC(C)(C(=O)N(CC(=O)NC(C)C)C3CCCC3)N2C=C1 (stereo not drawn)	x	1	1	-10	x
CNCc1c(OCc2ccc(F)cc2)ccc2ccccc12	x	1	1	63*	x
NC(N)=N/N=C/c1ccccc1	91	1	1	26	81
Cc1oc(-c2cccc(C(F)(F)F)c2)nc1CN1CCOCC1	x	0.9	0.9	1	x
Cc1cccc(C)c1-n1nnnc1SCSc1nnnn1-c1c(C)cccc1C	83	0.8	0.9	5	90
CCN1CCN(C(=O)c2ccccc2N(Cc2ccccc2)S(=O)(=O)c2ccc(C)cc2)CC1	82	1.1	1.1	98*	87
Cc1ccc(C2CC(=O)Nc3c2ccc2ccccc32)cc1[N+](=O)[O-] (stereo not drawn)	69	0.9	0.9	95*	65
COc1cccc(NC(=O)CCN2C(=O)c3ccc([N+](=O)[O-])cc3C2=O)c1	x	1.2	1.1	10	x
COc1ccc(C2C3=C(CCCC3=O)Nc3ccc4ncccc4c32)cc1OC (stereo not drawn)	x	0.9	0.6	75*	x
O=C(NCc1cccnc1)/C(=C\c1ccc(-c2ccc(Cl)c(Cl)c2)o1)S(=O)(=O)c1ccccc1	1.8*	0.9	1	100*	1.5*
O=C1c2cccc3c([N+](=O)[O-])c(O)cc(c23)C(=O)N1Nc1ccccc1	x	1.2	1	-5	x
CCOCCCNC(=S)Nc1ccc2nc3n(c(=O)c2c1)CCCCC3	x	1.1	1	8	x
COc1ccc(C(=O)/C=C(/C)N(C)C)cc1	102	1	1	-5	96
Fc1ccc(N=C2NN=C(c3cc(F)ccc3F)CS2)cc1	34	0.7	0.8	3	16
NC(=NCCc1ccccc1)NS(=O)(=O)c1ccccc1	96	1.1	1	-3	97
Clc1ccccc1OCCCCn1ccnc1	95	0.9	0.9	100*	96
Cc1cc(N)n(Cc2ccc(Cl)cc2)n1	x	0.9	1	15	x
N#CC(c1ccc(Cl)cc1)(c1ncc(C(F)(F)F)cc1Cl)N1CCOCC1 (stereo not drawn)	90	0.8	0.9	0	81
Cc1cccc(/C=C/C(=O)c2ccc(NC3=NCCCS3)cc2)c1	10	0.9	1	77*	4
CCOc1ccc2[nH]c(=O)c(CN(Cc3nnnn3Cc3ccco3)C3CCCCC3)cc2c1	83	0.9	0.9	39	67
CC1CCCCN1CCNC(=O)c1ccc2c(=O)n(CCc3ccccc3)c(=O)[nH]c2c1 (stereo not drawn)	70	0.9	0.9	63*	77
CC(C(=O)Nc1ccccc1Br)c1ccc([N+](=O)[O-])cc1 (stereo not drawn)	83	0.8	0.9	-3	82
Cc1ccc(-c2csc(NC(=O)CSc3nc4ccccc4o3)n2)cc1	93	1.1	1.1	81*	95
O=C(CN1C(=O)c2ccccc2C1=O)Nc1ccc(Cl)cn1	x	1.2	1.2	-3	x
SMILES	bCat KO growth	PMI activator	PMI act satM6P	L major viab	HCT116 PTEN-null
Cc1cccc(NC2=C(NC(=O)c3ccccc3)C(=O)c3ccccc3C2=O)c1	3.6*	0.9	0.9	52*	4
O=C(Nc1ccccc1)Nc1cccc(C(F)(F)F)c1	x	1.1	1	-4	x
N#CCSc1nc(Nc2ccc3c(c2)OCO3)c2ccccc2n1	69	0.9	0.9	14	74
COc1cc(/C=C2\SC(c3ccc(C)cc3)=NC2=O)ccc1O	79	0.9	0.9	100*	84
CN(c1ccccc1)S(=O)(=O)c1ccc(NC(=S)NC(=O)C2CC2)cc1	90	0.8	0.9	75*	90
CCOc1ccccc1NC(=S)NNS(=O)(=O)c1c(C)cc(C)cc1C	102	1	1.1	24	105
CSc1cccc(NC(=S)N2CCCN(Cc3ccc(F)cc3)C2)c1	x	0.9	0.9	86*	x
S=C(NCCCn1ccnc1)Nc1cccc(Cl)c1	x	0.9	0.9	13	x
O=C(C1CCC(Cn2c(=O)[nH]c3ccccc3c2=O)CC1)N1CCN(c2ccccc2)CC1 (stereo not drawn)	93	1	0.9	38	79
Cc1cc(S(=O)(=O)N(Cc2ccccn2)Cc2ccco2)ccc1-n1cnnn1	91	1.2	1	-6	87
CCC(COC)NCc1cn(-c2ccc(F)cc2F)nc1-c1ccccc1C (stereo not drawn)	x	0.9	1	15	x
COc1ccc(C(O)(c2ccccc2OC)C(CN2CCOCC2)c2ccccc2)cc1 (stereo not drawn)	x	1.1	1.1	22	x
COc1cc2c(cc1OC)C(Nc1ccccc1)=NC(C)(C)C2	85	1	1	39	83
O=S(=O)(c1ccc(NC(=S)NCCC(c2ccccc2)c2ccccc2)cc1)N1CCOCC1	23	1	1	60*	25
CN(C)CCCN(Cc1ccccc1)C(=S)Nc1cccc(C(F)(F)F)c1	56	0.9	1	60*	60
CCOc1ccccc1C1CC(=O)Nc2cc3c(cc21)OCCO3 (stereo not drawn)	17	0.9	0.9	17	16
O=C(COc1ncnc2sccc12)N1CCN(C(=O)c2ccco2)CC1	x	1	0.6	-6	x
Cc1cc(C)n(-c2nc(SCCN(C)C)c3c4c(sc3n2)COC(C)(C)C4)n1	1.9*	0.9	0.9	101*	3.3*
FC(F)(F)c1ccccc1CN1CCN(C2CCCCCC2)CC1	57	1	1	97*	64
CCOc1ccc(OCCOCCn2ccnc2)cc1	79	1	1.1	-2	97
CC1=C(C)/C(=N\OS(=O)(=O)c2ccc(C)cc2)C=CC1=O	1.8*	0.2	0.2	100*	1.7*
O=C(c1ccccc1)c1nn(-c2ccc(Cl)cc2)c(=O)cc1C(F)(F)F	2.2*	1	1	34	1.7*
Cc1ccc2nc(NC(=O)C(NS(=O)(=O)c3cccc4nsnc34)C(C)C)sc2c1 (stereo not drawn)	83	0.9	1	96*	80
CSc1ccc(CNCCCN(C)C)cc1	89	1	1	7	92
Cc1ccc(C(=O)c2ccccc2C(=O)OCC(=O)Nc2ccc(SC(F)F)cc2)cc1	72	1	1	66*	68
COc1ccccc1NC(=O)c1ccc2snnc2c1	x	1	1	99*	x
Cc1oc(-c2ccccc2)nc1C(=O)N1CCN(c2ccc(F)cc2)CC1	x	1	1.1	-4	x
CC1CCN(Cc2ccc(-c3nnn(CC(=O)Nc4ccccc4Cl)n3)cc2)CC1	x	1	1	64*	x
COc1ccc(C2=Nc3ccccc3OC2)cc1	69	1.2	1.4	98*	80
